Data: ChEMBL document CHEMBL5303300, “EUbOPEN Chemogenomics Library - Multiplex” (2023)
Where “and” joins values, the source holds several entries; their conditions need not be identical. Equal entries are not always repeated.

System: Fibroblast
Experiment: Multiplex assay against human fibroblast
Format: toxicity, cell-based
Details: number of replicates 2
Method in brief: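 At seeding, live cells were stained with Hoechst33342, BioTracker Green Microtubule Cytoskeleton Dye, MitoTracker Red and Annexin V Alexa Fluor 680. After compound addition they were imaged on a CQ1 microscope at 37°C and 5% CO2, and CellPathfinder machine-learning gating sorted them into Hoechst high-intensity objects or normal cells, with normal cells further split into healthy, pyknosed or fragmented nuclei and pyknosed cells into mitotic or apoptotic. Tubulin, mitochondrial-mass and membrane-permeability phenotypes are given as per cents of cells with healthy nuclei.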

[1] = 12 h, 1 µM, compound concentration 1 uM
[2] = 12 h, 10 µM, compound concentration 10 uM
[3] = 24 h, 1 µM, compound concentration 1 uM
[4] = 24 h, 10 µM, compound concentration 10 uM
[5] = 48 h, 1 µM, compound concentration 1 uM
[6] = 48 h, 10 µM, compound concentration 10 uM

Compound: COc1cc(N(C)c2ccnc3ccc(C(F)(F)F)cc23)cc(OC)c1OC
- Population Apoptotic (%) [1]: 43% and 38%
- Population Fragmented Nuclei (%) [1]: 7% and 10%
- Population Healthy Nuclei (%) [1]: 68% and 65%
- Population Hoechst High Intensity Objects (%) [1]: 0%
- Population Membrane Permeable-Phenotype (%) [1]: 10% and 7%
- Population Mitochondria Different-Phenotype (%) [1]: 0%
- Population Mitotic Cells (%) [1]: 56% and 61%
- Population Normal (%) [1]: 100% and 99%
- Population Pyknosed Nuclei (%) [1]: 23% and 24%
- Population Tubulin-Different-Phenotype (%) [1]: 21% and 18%
- Total Cell Count [1]: 216 and 225
- Population Apoptotic (%) [2]: 48% and 39%
- Population Fragmented Nuclei (%) [2]: 6% and 11%
- Population Healthy Nuclei (%) [2]: 77% and 63%
- Population Hoechst High Intensity Objects (%) [2]: 0%
- Population Membrane Permeable-Phenotype (%) [2]: 4% and 9%
- Population Mitochondria Different-Phenotype (%) [2]: 5% and 4%
- Population Mitotic Cells (%) [2]: 51% and 60%
- Population Normal (%) [2]: 100%
- Population Pyknosed Nuclei (%) [2]: 15% and 24%
- Population Tubulin-Different-Phenotype (%) [2]: 33% and 40%
- Total Cell Count [2]: 175 and 219
- Population Apoptotic (%) [3]: 48% and 50%
- Population Fragmented Nuclei (%) [3]: 7% and 13%
- Population Healthy Nuclei (%) [3]: 69% and 59%
- Population Hoechst High Intensity Objects (%) [3]: 0%
- Population Membrane Permeable-Phenotype (%) [3]: 8% and 4%
- Population Mitochondria Different-Phenotype (%) [3]: 1%
- Population Mitotic Cells (%) [3]: 51% and 49%
- Population Normal (%) [3]: 100% and 99%
- Population Pyknosed Nuclei (%) [3]: 23% and 27%
- Population Tubulin-Different-Phenotype (%) [3]: 24% and 14%
- Total Cell Count [3]: 229 and 213
- Population Apoptotic (%) [4]: 60% and 54%
- Population Fragmented Nuclei (%) [4]: 9% and 12%
- Population Healthy Nuclei (%) [4]: 71% and 66%
- Population Hoechst High Intensity Objects (%) [4]: 0%
- Population Membrane Permeable-Phenotype (%) [4]: 4%
- Population Mitochondria Different-Phenotype (%) [4]: 3% and 6%
- Population Mitotic Cells (%) [4]: 39% and 45%
- Population Normal (%) [4]: 100% and 99%
- Population Pyknosed Nuclei (%) [4]: 18% and 20%
- Population Tubulin-Different-Phenotype (%) [4]: 27% and 30%
- Total Cell Count [4]: 176 and 216
- Population Apoptotic (%) [5]: 66% and 47%
- Population Fragmented Nuclei (%) [5]: 8% and 14%
- Population Healthy Nuclei (%) [5]: 73% and 61%
- Population Hoechst High Intensity Objects (%) [5]: 0%
- Population Membrane Permeable-Phenotype (%) [5]: 1% and 7%
- Population Mitochondria Different-Phenotype (%) [5]: 0%
- Population Mitotic Cells (%) [5]: 33% and 52%
- Population Normal (%) [5]: 100%
- Population Pyknosed Nuclei (%) [5]: 18% and 23%
- Population Tubulin-Different-Phenotype (%) [5]: 10% and 12%
- Total Cell Count [5]: 229 and 214
- Population Apoptotic (%) [6]: 64% and 75%
- Population Fragmented Nuclei (%) [6]: 9% and 12%
- Population Healthy Nuclei (%) [6]: 72% and 70%
- Population Hoechst High Intensity Objects (%) [6]: 0%
- Population Membrane Permeable-Phenotype (%) [6]: 0% and 1%
- Population Mitochondria Different-Phenotype (%) [6]: 3% and 5%
- Population Mitotic Cells (%) [6]: 35% and 24%
- Population Normal (%) [6]: 99% and 100%
- Population Pyknosed Nuclei (%) [6]: 18% and 16%
- Population Tubulin-Different-Phenotype (%) [6]: 35% and 25%
- Total Cell Count [6]: 173 and 226

Compound: CNc1ncc2cc(-c3ccc(-c4cccc(C)n4)cc3Cl)c(=O)n(C[C@H]3OC[C@H](N)CO3)c2n1
- Population Apoptotic (%) [1]: 43% and 42%
- Population Fragmented Nuclei (%) [1]: 9% and 17%
- Population Healthy Nuclei (%) [1]: 51% and 52%
- Population Hoechst High Intensity Objects (%) [1]: 0%
- Population Membrane Permeable-Phenotype (%) [1]: 10%
- Population Mitochondria Different-Phenotype (%) [1]: 0%
- Population Mitotic Cells (%) [1]: 56% and 57%
- Population Normal (%) [1]: 100%
- Population Pyknosed Nuclei (%) [1]: 39% and 30%
- Population Tubulin-Different-Phenotype (%) [1]: 21% and 18%
- Total Cell Count [1]: 176 and 246
- Population Apoptotic (%) [2]: 44% and 35%
- Population Fragmented Nuclei (%) [2]: 22% and 26%
- Population Healthy Nuclei (%) [2]: 26% and 28%
- Population Hoechst High Intensity Objects (%) [2]: 1% and 7%
- Population Membrane Permeable-Phenotype (%) [2]: 23% and 16%
- Population Mitochondria Different-Phenotype (%) [2]: 0%
- Population Mitotic Cells (%) [2]: 55% and 64%
- Population Normal (%) [2]: 98% and 92%
- Population Pyknosed Nuclei (%) [2]: 50% and 45%
- Population Tubulin-Different-Phenotype (%) [2]: 55% and 51%
- Total Cell Count [2]: 227 and 323
- Population Apoptotic (%) [3]: 41% and 67%
- Population Fragmented Nuclei (%) [3]: 14% and 21%
- Population Healthy Nuclei (%) [3]: 56%
- Population Hoechst High Intensity Objects (%) [3]: 0%
- Population Membrane Permeable-Phenotype (%) [3]: 25% and 13%
- Population Mitochondria Different-Phenotype (%) [3]: 0%
- Population Mitotic Cells (%) [3]: 58% and 32%
- Population Normal (%) [3]: 100% and 99%
- Population Pyknosed Nuclei (%) [3]: 28% and 21%
- Population Tubulin-Different-Phenotype (%) [3]: 29% and 15%
- Total Cell Count [3]: 179 and 248
- Population Apoptotic (%) [4]: 45% and 65%
- Population Fragmented Nuclei (%) [4]: 27% and 23%
- Population Healthy Nuclei (%) [4]: 34% and 36%
- Population Hoechst High Intensity Objects (%) [4]: 7% and 4%
- Population Membrane Permeable-Phenotype (%) [4]: 31% and 34%
- Population Mitochondria Different-Phenotype (%) [4]: 5% and 4%
- Population Mitotic Cells (%) [4]: 54% and 34%
- Population Normal (%) [4]: 92% and 95%
- Population Pyknosed Nuclei (%) [4]: 38% and 39%
- Population Tubulin-Different-Phenotype (%) [4]: 37% and 59%
- Total Cell Count [4]: 304 and 248
- Population Apoptotic (%) [5]: 61% and 86%
- Population Fragmented Nuclei (%) [5]: 22% and 24%
- Population Healthy Nuclei (%) [5]: 64% and 66%
- Population Hoechst High Intensity Objects (%) [5]: 0%
- Population Membrane Permeable-Phenotype (%) [5]: 36% and 19%
- Population Mitochondria Different-Phenotype (%) [5]: 0%
- Population Mitotic Cells (%) [5]: 38% and 13%
- Population Normal (%) [5]: 100%
- Population Pyknosed Nuclei (%) [5]: 12% and 9%
- Population Tubulin-Different-Phenotype (%) [5]: 39% and 19%
- Total Cell Count [5]: 171 and 237
- Population Apoptotic (%) [6]: 42% and 24%
- Population Fragmented Nuclei (%) [6]: 19% and 28%
- Population Healthy Nuclei (%) [6]: 57% and 51%
- Population Hoechst High Intensity Objects (%) [6]: 9% and 11%
- Population Membrane Permeable-Phenotype (%) [6]: 40% and 39%
- Population Mitochondria Different-Phenotype (%) [6]: 2% and 1%
- Population Mitotic Cells (%) [6]: 57% and 75%
- Population Normal (%) [6]: 90% and 88%
- Population Pyknosed Nuclei (%) [6]: 23% and 20%
- Population Tubulin-Different-Phenotype (%) [6]: 33% and 29%
- Total Cell Count [6]: 268 and 338
